Laboratory results published in ChEMBL document CHEMBL6134784, “Furoxan-piplartine hybrids as effective NO donors and ROS inducers in PC3 cancer cells: design, synthesis, and biological evaluation” (RSC Med Chem, 2024).
The source made the active and inactive calls. No cut-off for these calls is given here.

Legend:
PC-3 [1] = test: Induction of apoptosis in human PC-3 cells assessed as late apoptotic cells at 0.24 uM measured after 6 hrs by Alexa Fluor 488-annexin V/propidium iodide staining based flow cytometry (reference value: 3.37%); type: functional
[2] = Cytotoxicity against human MCF-10A cells assessed as reduction in cell viability measured after 48 hrs by CCK-8 assay; type: toxicity, cell-based
Procedure, shortened: (§1)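 CCK-8 viability: cells grown in RPMI-1640 with 10% FBS, 1×10^4 per well, attached 24 h, then medium replaced with fresh medium containing a range of compound concentrations for 48 h at 37 °C, 5% CO2. CCK-8 added 3 h, absorbance 450 nm; vehicle control set as 100%. IC50 by nonlinear regression, mean ± SD, at least two experiments in triplicate.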

[3] = Selectivity index, ratio of IC50 for cytotoxicity against human PNT2 cells to IC50 for cytotoxicity against human PC-3 cells; type: toxicity, cell-based; details: PNT2 cells versus PC-3 cells, read-out: Ratio IC50
Procedure, shortened: (§2)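 CCK-8 was added for 3 h and A450 read, with vehicle set as 100% viability. IC50 was fitted by nonlinear regression from ≥2 experiments in triplicate. SI = normal-cell IC50 divided by the matched cancer-cell IC50.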

MCF7 = test: Cytotoxicity against human MCF7 cells assessed as reduction in cell viability measured after 48 hrs by CCK-8 assay; type: functional, cell-based; details: MCF7, 48 h; procedure, shortened: as §1
PC-3 [4] = test: Cell cycle arrest in human PC-3 cells assessed as down regulation of CCND1 gene expression at 0.24 uM measured after 3 hrs by qPCR analysis; type: functional, cell-based
Procedure, shortened: (§3)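 Seeded 1×10^5 cells per well in 6-well plates; PC3 treated 3 h. Total RNA extracted, qPCR; each target normalized to reference gene (β-actin) by efficiency-corrected ΔΔCt (Pfaffl) against a control calibrator sample, efficiencies from amplification profiles. Mean ± SEM of four independent experiments.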

[5] = Cytotoxicity against human PNT2 cells assessed as reduction in cell viability measured after 48 hrs by CCK-8 assay; type: toxicity, cell-based; procedure, shortened: as §1
PC-3 [6] = test: Induction of nitric oxide production in human PC-3 cells assessed as nitrite level at 100 uM measured after 12 to 48 hrs by Griess assay; type: functional; details: time 12-48 hrs
Procedure, shortened: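 PC3 cells were seeded at 1×10^4 per well and grown 24 h, then moved to serum-free RPMI with 100 μM compound for 12, 24 or 48 h at 37 °C. Supernatant was mixed with 1% sulfanilamide in 2.5% H3PO4 (10 min, dark), then 0.1% NED (10 min, 37 °C), and A540 was read. Nitrite was calculated from a NaNO2 curve (0–100 μM). Controls were DMSO and SNP 100 μM. Data from ≥3 independent experiments in triplicate, mean ± SD.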

PC-3 [7] = test: Induction of DNA damage in human PC-3 cells assessed as increase in phosphorylated gamma-H2AX expression at 0.24 uM measured after 6 hrs by DAPI staining based confocal laser scanning microscopy; type: functional, cell-based
Procedure, shortened: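 γ-H2AX immunostaining: PC3 on coverslips (1×10^5 cells), serum-starved 18 h, then treated (methods state 1 h; legend states 6 h); fixed 3.7% formaldehyde, permeabilized 0.25% Triton X-100, blocked 3% albumin, anti-phospho-H2A.X Ser139 (1:500) then Alexa Fluor 488 secondary, DAPI nuclei; confocal, 500 cells per slide, three experiments; UVC 20 min positive control.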

PC-3 [8] = test: Induction of apoptosis in human PC-3 cells assessed as viable cells at 0.24 uM measured after 6 hrs by Alexa Fluor 488-annexin V/propidium iodide staining based flow cytometry (reference value: 89.37%); type: functional; details: read-out: Activity
[9] = Selectivity index, ratio of IC50 for cytotoxicity against human MCF-10A cells to IC50 for cytotoxicity against human MCF7 cells; type: toxicity, cell-based; details: MCF-10A cells versus MCF7 cells, read-out: Ratio IC50; procedure, shortened: as §2
PC-3 [10] = test: Cell cycle arrest in human PC-3 cells assessed as down regulation of c-Myc gene expression at 0.24 uM measured after 3 hrs by qPCR analysis; type: functional, cell-based; procedure, shortened: as §3
PC-3 [11] = test: Cytotoxicity against human PC-3 cells assessed as reduction in cell viability measured after 48 hrs by CCK-8 assay; type: functional, cell-based; details: PC-3, 48 h; procedure, shortened: as §1
OVCAR-3 = test: Cytotoxicity against human OVCAR-3 cells assessed as reduction in cell viability measured after 48 hrs by CCK-8 assay; type: functional, cell-based; details: OVCAR-3, 48 h; procedure, shortened: as §1
PC-3 [12] = test: Induction of apoptosis in human PC-3 cells assessed as early apoptotic cells at 0.05 uM measured after 6 hrs by Alexa Fluor 488-annexin V/propidium iodide staining based flow cytometry (reference value: 6%); type: functional
PC-3 [13] = test: Cell cycle arrest in human PC-3 cells assessed as increase in cell accumulation at sub-G1 phase at 0.05 uM measured after 3 hrs in presence of antioxidant N-acetyl-L-cysteine by propidium iodide staining based flow cytometry; type: functional
Procedure, shortened: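 PC3 cells seeded 1×10^5 per well in 6-well plates, exposed 3 h, with or without 1 mM N-acetyl-L-cysteine pretreatment; vehicle 0.1% DMSO. Harvested with trypsin-EDTA, fixed in 75% ethanol in PBS at 4 °C for 30 min, stained 1 h with RNase (1.5 mg mL^-1) and propidium iodide (90 μg mL^-1); DNA content by flow cytometry. Phase fractions compared with control by ANOVA/Tukey.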

PC-3 [14] = test: Cell cycle arrest in human PC-3 cells assessed as up regulation of CDKN1A gene expression at 0.05 uM measured after 3 hrs by qPCR analysis; type: functional, cell-based; procedure, shortened: as §3
PC-3 [15] = test: Induction of ROS generation in human PC-3 cells at 0.05 uM measured after 30 mins by CellROX reagent based flow cytometry; type: functional, cell-based
Procedure, shortened: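 PC3 seeded 1×10^5 per well in 6-well plates, after 24 h treated together with CellROX green (5 μM final) for 30 min at 37 °C; 0.1% DMSO negative control, 1 mM H2O2 positive control. Cells collected and CellROX-positive fraction measured by flow cytometry.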

PC-3 [16] = test: Cell cycle arrest in human PC-3 cells assessed as down regulation of c-Myc gene expression at 0.05 uM measured after 3 hrs by qPCR analysis; type: functional, cell-based; procedure, shortened: as §3
PC-3 [17] = test: Cytotoxicity against human PC-3 cells assessed as reduction in cell viability at 0.05 uM measured after 24 hrs by SRB assay; type: functional, cell-based
Procedure, shortened: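 SRB assay: PC3 seeded 1×10^4 per well, after 24 h exposed 24 h at 37 °C, 5% CO2 with or without 1 mM N-acetyl-L-cysteine; vehicle 0.1% DMSO. Fixed with 15% TCA at 4 °C for 1 h, dried, stained 0.4% sulforhodamine B, dye solubilized in 10 mM Tris, absorbance 540 nm; ANOVA/Tukey.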

PC-3 [18] = test: Induction of apoptosis in human PC-3 cells assessed as viable cells at 0.05 uM measured after 6 hrs by Alexa Fluor 488-annexin V/propidium iodide staining based flow cytometry (reference value: 89.37%); type: functional; details: read-out: Activity
PC-3 [19] = test: Induction of morphological changes in human PC-3 cells assessed as cell rounding at 0.05 uM measured after 24 hrs by phase contrast microscopy; type: functional, cell-based
Procedure, shortened: (§4)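 PC3 cells were seeded at 1×10^5 per well in 6-well plates and treated after 24 h, with or without 1 mM N-acetyl-L-cysteine. The same observation field was imaged by phase contrast microscopy at 1, 2, 3, 4 and 24 h. DMSO vehicle served as control.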

PC-3 [20] = test: Induction of morphological changes in human PC-3 cells assessed as reduction in cell density at 0.05 uM measured after 24 hrs by phase contrast microscopy; type: functional, cell-based; procedure, shortened: as §4

Row | SMILES | IC50 at 48 h [2] | selectivity ratio [3] | IC50 (MCF7) | IC50 at 48 h [5] | Activity (PC-3 [6]) | selectivity ratio [9] | IC50 (PC-3 [11]) | IC50 (OVCAR-3) | also measured
1 | COc1cc(/C=C/C(=O)N2CCC=CC2=O)cc(OC)c1OCCCOc1no[n+]([O-])c1S(=O)(=O)c1ccccc1 | 3500 nM | 75.5 | 1200 nM | 17800 nM | 23.5 µM | 3 | 240 nM | 400 nM | Activity (PC-3 [1]): 43.61%; Activity (PC-3 [4]): Active; Activity (PC-3 [7]): Active; viability at 0.24 µM (PC-3 [8]): 48.6%; Activity (PC-3 [10]): Active
2 | COc1cc(/C=C/C(=O)N2CCC=CC2=O)cc(OC)c1OCCCCCCCCCCCCOc1no[n+]([O-])c1S(=O)(=O)c1ccccc1 | 123000 nM | 285 | 7900 nM | 14100 nM | 23.5 µM | 15.7 | 50 nM | 120 nM | Activity (PC-3 [12]): 6.6%; Activity (PC-3 [13]): inactive; Activity (PC-3 [14]): Active; Activity (PC-3 [15]): Active; Activity (PC-3 [16]): Active; Activity (PC-3 [17]): Active; viability at 0.05 µM (PC-3 [18]): 12.6%; Activity (PC-3 [19]): Active; Activity (PC-3 [20]): Active
